From PubChem BioAssay AID624368 (Broad Institute, 2012) come the findings set out here.

The test system of assay [1] is A375 viability, CellTiter-Glo ATP luminescence, 24 h. Briefly: A375 melanoma cell proliferation, dose response, counter-screen for MITF inhibitor project, CellTiter-Glo luminescence, dry powder, set 5 (AID 624368). An outline of the steps: (§1)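 Signal: ATP luminescence, CellTiter-Glo | System: MITF-independent A375 melanoma cells | Amount: 3000 cells per well | Incubation: 24 h compound exposure, 37 °C | Medium: Phenol red-free DMEM, 10% FBS | Compound: Pinned multi-dose series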
(A counterscreen serves to expose hits that act by an unwanted route or on another target.)

Assay in assay [2]: as above
The note with it: A375 viability, CellTiter-Glo ATP luminescence, 24 h; at 35 µM (top of the series). An outline of the steps:
as §1

The source made the active and inactive calls.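 The calls were made as follows: active = viability drop with AC50 at most twice the sample's highest valid dose; inconclusive = flat curve with moderate loss, or a poor fit; inactive = the rest.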

In general, AC50 refers to the midpoint of the concentration-response curve, whichever way the signal moves. As for `CN1CCN(C2=C(Nc3ccccc3)C(=O)c3ccccc3C2=O)CC1`, in assay [1], the AC50 is > 70 µM (inactive).

For the compound `O=C1C(NS(=O)(=O)c2cccs2)=C(c2ccccc2)C(=O)c2ccccc21`, in assay [1], the AC50 was > 70 µM (inactive).

In the case of `CCN1CCN(C2=C(NC(=O)c3ccc(Br)cc3)C(=O)c3ccccc3C2=O)CC1`, in assay [1], the AC50 was 28 µM.

For `COC1=C(Nc2ccccc2)C(=O)c2ccccc2C1=O`, the AC50 in assay [1] is > 70 µM (inactive).

On to `CC(=O)N(C)C1=C(N2CCN(C)CC2)C(=O)c2ccccc2C1=O`, for which the concentration at half-maximal activity (AC50) in assay [1] was 24.3 µM.

As for `C=CCNC1=C(Cl)C(=O)c2ccccc2C1=O`, the AC50 in assay [1] was > 70 µM (inactive).

For the compound `O=C(CNc1cccc2ccccc12)N/N=C/c1ccc([N+](=O)[O-])o1`, the AC50 in assay [1] is > 70 µM (inactive).

For `O=C1C(Nc2ccccc2)=C(N2CCOCC2)C(=O)c2ccccc21`, the AC50 in assay [1] is > 70 µM (inactive).

With `NC1=C(NS(=O)(=O)c2ccc(Br)cc2)C(=O)c2ccccc2C1=O`, in assay [1], the AC50 was > 70 µM (inactive).

As to `O=C1C(NS(=O)(=O)c2cccs2)=C(N2CCCCC2)C(=O)c2ccccc21`, the AC50 in assay [1] is > 70 µM (inactive).

As to `CN1CCN(C2=C(NC(=O)c3ccc(Br)cc3)C(=O)c3ccccc3C2=O)CC1`, in assay [1], the half-maximal activity concentration (AC50) is 32.2 µM.

For `NC1=C(c2ccccc2)C(=O)c2ccccc2C1=O`, in assay [1], the AC50 was > 70 µM (inactive).

`O=C(NC1=C(c2ccccc2)C(=O)c2ccccc2C1=O)c1ccco1`: the AC50 in assay [1] is 29.1 µM.

For `COC1=C(NS(=O)(=O)c2ccc(Br)cc2)C(=O)c2ccccc2C1=O`, in assay [1], the AC50 is > 70 µM (inactive).

Consider `O=C1C(NS(=O)(=O)c2ccc(Br)s2)=C(N2CCCCC2)C(=O)c2ccccc21`, for which the AC50 in assay [1] is > 70 µM (inactive).

Regarding `C=CCNC1=C(N(C)C(C)=O)C(=O)c2ccccc2C1=O`, in assay [1], the AC50 was 23 µM.

`O=C1C(Nc2ccccc2)=C(N2CCSCC2)C(=O)c2ccccc21`: the AC50 in assay [1] is > 70 µM (inactive).

Turning to `O=C(NC1=C(N2CCOCC2)C(=O)c2ccccc2C1=O)c1ccc(Br)cc1`, in assay [1], the AC50 is > 70 µM (inactive).

For `NC1=C(NC(=O)c2ccccc2)C(=O)c2ccccc2C1=O`, in assay [1], the AC50 was > 70 µM (inactive).

For `O=C1C=C(NS(=O)(=O)c2ccccc2)C(=O)c2ccccc21`, the AC50 in assay [1] was > 70 µM (inactive).

As to `Cc1ccc(C(=O)NC2=C(c3ccccc3)C(=O)c3ccccc3C2=O)o1`, in assay [1], the AC50 is 32 µM.

For `CN1CCN(C2=C(NS(=O)(=O)c3ccc(Br)s3)C(=O)c3ccccc3C2=O)CC1`, in assay [1], the AC50 was > 70 µM (inactive).

As for `CCN(CC)CCNC1=C(Nc2ccccc2)C(=O)c2ccccc2C1=O`, in assay [1], the AC50 was > 70 µM (inactive).

Take `O=C1C(Nc2ccccc2)=C(c2ccccc2)C(=O)c2ccccc21`: the AC50 in assay [1] was > 70 µM (inactive).

Turning to `O=C1C(Nc2ccccc2)=C(NS(=O)(=O)c2ccccc2[N+](=O)[O-])C(=O)c2ccccc21`, the activity change, negative = cytotoxicity in assay [2] is -2.72% (inactive).

`CCN(CC)CCCNC1=C(Nc2ccccc2)C(=O)c2ccccc2C1=O`: in assay [1], the AC50 is > 70 µM (inactive).

In the case of `CCN1CCN(C2=C(NS(=O)(=O)c3ccc(Br)cc3)C(=O)c3ccccc3C2=O)CC1`, in assay [2], the activity change, negative = cytotoxicity is 8.86% (inactive).

On to `NC1=C(c2ccc(OC(F)(F)F)cc2)C(=O)c2ccccc2C1=O`, for which the activity change, negative = cytotoxicity in assay [2] was -3.65% (inactive).

Turning to `COc1ccc(S(=O)(=O)N(C(C)=O)c2ccc(OC(C)=O)c3ccccc23)cc1[N+](=O)[O-]`, the AC50 in assay [1] is > 70 µM (inactive).

`COC1=C(NS(=O)(=O)c2ccccc2)C(=O)c2ccccc2C1=O`: in assay [1], the AC50 was > 70 µM (inactive).

As for `O=C1C(NS(=O)(=O)c2ccccc2)=C(N2CCCCC2)C(=O)c2ccccc21`, in assay [2], the activity change, negative = cytotoxicity is 0.773% (inactive).

On to `CCN1CCN(C2=C(NS(=O)(=O)c3ccc(Br)s3)C(=O)c3ccccc3C2=O)CC1`, for which, in assay [1], the AC50 was > 70 µM (inactive).

Consider `O=C1C=C(NS(=O)(=O)c2cccs2)C(=O)c2ccccc21`, for which the AC50 in assay [1] was > 70 µM (inactive).

For the compound `Cc1nc2ccccc2n1/N=C/c1ccc([N+](=O)[O-])s1`, the AC50 in assay [1] is > 70 µM (inactive).

With `CNC1=CC(=O)c2ccccc2C1=O`, in assay [2], the activity change, negative = cytotoxicity was 3.5% (inactive).

For `O=C1C=C(Nc2ccccc2)C(=O)c2ccccc21`, the AC50 in assay [1] was > 70 µM (inactive).

With `O=C(NC1=C(N2CCCCC2)C(=O)c2ccccc2C1=O)c1ccc(Br)cc1`, the AC50 in assay [1] is > 70 µM (inactive).

As to `O=C1C(NS(=O)(=O)c2ccccc2)=C(N2CCOCC2)C(=O)c2ccccc21`, the activity change, negative = cytotoxicity in assay [2] was -1.41% (inactive).

For the compound `C=CCNC1=C(Nc2ccccc2)C(=O)c2ccccc2C1=O`, in assay [1], the AC50 is > 70 µM (inactive).

As for `NC1=C(NS(=O)(=O)c2ccccc2)C(=O)c2ccccc2C1=O`, the AC50 in assay [1] was > 70 µM (inactive).

Regarding `NC1=C(NS(=O)(=O)c2cccs2)C(=O)c2ccccc2C1=O`, in assay [1], the AC50 is > 70 µM (inactive).

Turning to `O=C1C(NS(=O)(=O)c2ccccc2)=C(c2ccccc2)C(=O)c2ccccc21`, the AC50 in assay [1] is > 70 µM (inactive).

As to `NC1=CC(=O)c2ccccc2C1=O`, the AC50 in assay [1] was > 70 µM (inactive).

In the case of `NC1=C(NS(=O)(=O)c2ccc(Br)s2)C(=O)c2ccccc2C1=O`, the activity change, negative = cytotoxicity in assay [2] was 3.75% (inactive).

Regarding `CC1CCN(CC(CS(=O)(=O)c2ccc([N+](=O)[O-])cc2)N2CCC(C)CC2)CC1` (configuration not stated), the AC50 in assay [1] was > 70 µM (inactive).

On to `O=C1C(NS(=O)(=O)c2ccc(Br)s2)=C(N2CCSCC2)C(=O)c2ccccc21`, for which, in assay [1], the AC50 was > 70 µM (inactive).

Regarding `O=C1C(Nc2ccccc2)=C(N2CCCCC2)C(=O)c2ccccc21`, the AC50 in assay [1] was > 70 µM (inactive).

Consider `COC1=C(NS(=O)(=O)c2cccs2)C(=O)c2ccccc2C1=O`, for which the AC50 in assay [1] was > 70 µM (inactive).

`O=C1C=C(NS(=O)(=O)c2ccc(Br)cc2)C(=O)c2ccccc21`: in assay [2], the activity change, negative = cytotoxicity is 2.29% (inactive).

Take `O=C1C(NS(=O)(=O)c2ccc(Br)s2)=C(N2CCOCC2)C(=O)c2ccccc21`: in assay [1], the AC50 was > 70 µM (inactive).

With `C[C@@H](NC1=C(Nc2ccccc2)C(=O)c2ccccc2C1=O)c1ccccc1`, in assay [1], the AC50 was > 70 µM (inactive).

As for `O=C(NC1=C(N2CCSCC2)C(=O)c2ccccc2C1=O)c1ccc(Br)cc1`, in assay [1], the AC50 was > 70 µM (inactive).
